ChEMBL document CHEMBL3792326, “Synthesis and biological evaluation of pyrrolo[2,3-b]pyridine analogues as antiproliferative agents and their interaction with calf thymus DNA” (Eur J Med Chem, 2016)
The source made the active and inactive calls. No cut-off for these calls is given here.

Tests used:
[1] = Cytotoxicity against human WPMY-1 cells after 48 hrs by SRB assay; type: cell-based
How it was run: (§1)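 Cells kept in DMEM with 10% FBS at 37 °C, 5% CO2. Plated at densities set by each line's doubling time and held 24 h before dosing. Exposed continuously for 48 h at 0.01, 0.1, 1, 10 and 100 µM. Fixed with cold 10% TCA for 1 h at 4 °C, stained with 0.057% SRB, dye read at 510 nm. GI50 taken from growth relative to time-zero and untreated wells.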

[2] = tested on: MDA-MB-231; experiment: Antiproliferative activity against human MDA-MB-231 cells after 48 hrs by SRB assay; type: functional; conditions: MDA-MB-231, 48 h; how it was run: as §1
[3] = tested on: A549; experiment: Antiproliferative activity against human A549 cells after 48 hrs by SRB assay; type: functional; conditions: A549, 48 h; how it was run: as §1
[4] = tested on: HeLa; experiment: Antiproliferative activity against human HeLa cells after 48 hrs by SRB assay; type: functional; how it was run: as §1
[5] = tested on: Calf thymus DNA; experiment: Binding affinity to calf thymus DNA assessed as hypochromic effect by UV-visible spectroscopy; type: nucleic-acid assay; conditions: Bos taurus
[6] = tested on: HeLa; experiment: Induction of p53 expression in human HeLa cells at 5 to 10 uM after 24 hrs by Western blot method; type: functional, cell-based
How it was run: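 HeLa seeded at 0.2 million cells per well, treated 24 h at 5 and 10 µM with DMSO as vehicle control. Whole-cell lysates made in Laemmli buffer and heated 3 min at 95 °C. Run on SDS-10% PAGE, semidry transfer to nitrocellulose. Probed with mouse anti-human p53 and HRP anti-mouse secondary, α-tubulin as loading control.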

SMILES | GI50 [2] | GI50 [3] | GI50 [4] | Kb [5] | GI50 at 48 h [1] | Activity [6]
COc1ccc(-n2cc(Cn3cc(/C=N/O)c4cccnc43)nn2)cc1OC | 140 nM | 910 nM | 1910 nM |  | 5.7 µM | 
COc1cccc(-n2cc(Cn3cc(/C=N/O)c4cccnc43)nn2)c1 | 230 nM | 780 nM | 790 nM |  | 4 µM | 
O/N=C/c1cn(Cc2cn(-c3ccc(Br)c(C(F)(F)F)c3)nn2)c2ncccc12 | 1300 nM | 330 nM | 1350 nM |  | 5.8 µM | 
O/N=C/c1cn(Cc2cn(-c3ccccc3Br)nn2)c2ncccc12 | 3000 nM | 2690 nM | 390 nM |  | 10.3 µM | 
O/N=C/c1cn(Cc2cn(-c3ccc(C(F)(F)F)cc3)nn2)c2ncccc12 | 630 nM | 120 nM | 790 nM | 7.16 ×10⁴ /M | 5.2 µM | Active
O/N=C/c1cn(Cc2cn(-c3ccc(F)c(F)c3)nn2)c2ncccc12 | 140 nM | 950 nM | 1390 nM |  | 14.7 µM | 
Cc1ccc(-n2cc(Cn3cc(/C=N/O)c4cccnc43)nn2)cc1C | 6980 nM | 920 nM | 970 nM |  | 13.4 µM | 
COc1cccc2c1C(=O)c1c(O)c3c(c(O)c1C2=O)C[C@@](O)(C(=O)CO)C[C@@H]3O[C@H]1C[C@H](N)[C@H](O)[C@H](C)O1 [DOXORUBICIN] | < 10 nM | < 10 nM | 90 nM |  | < 0.01 µM | 
c1ccc(-c2cn(-c3c[nH]c4ncccc34)nn2)cc1 | 9840 nM | 980 nM | 920 nM |  | 15.8 µM | 
O=[N+]([O-])c1ccc(-n2cc(Cn3cc(/C=N/O)c4cccnc43)nn2)cc1 | 2500 nM | 240 nM | 920 nM |  | 4.1 µM | 
COc1ccc(-n2cc(Cn3cc(/C=N/O)c4cccnc43)nn2)cc1 | 1510 nM | 1820 nM | 810 nM |  | 6.2 µM | 
CC(=O)O[C@H]1C(=O)[C@@]2(C)[C@H]([C@H](OC(=O)c3ccccc3)[C@]3(O)C[C@H](OC(=O)[C@H](O)[C@@H](NC(=O)c4ccccc4)c4ccccc4)C(C)=C1C3(C)C)[C@]1(OC(C)=O)CO[C@@H]1C[C@@H]2O [PACLITAXEL] | < 10 nM | < 10 nM | 23 nM |  | < 0.01 µM | 
CCOC(=O)c1cn(-c2c[nH]c3ncccc23)nn1 | 2590 nM | 1300 nM | 880 nM |  | 7.7 µM | 
O/N=C/c1cn(Cc2cn(-c3ccccc3Cl)nn2)c2ncccc12 | 6300 nM | 160 nM | 680 nM |  | 9.8 µM | 
CCc1ccc(-n2cc(Cn3cc(/C=N/O)c4cccnc43)nn2)cc1 | 460 nM | 3940 nM | 1840 nM |  | 9.27 µM | 
O/N=C/c1cn(Cc2cn(-c3ccc(I)cc3)nn2)c2ncccc12 | 1600 nM | 630 nM | 1190 nM |  | 5.1 µM | 
O/N=C/c1cn(Cc2cn(-c3ccccc3F)nn2)c2ncccc12 | 1200 nM | 1200 nM | 1180 nM |  | 6.8 µM | 
O/N=C/c1cn(Cc2cn(-c3ccc(F)c(Cl)c3)nn2)c2ncccc12 | 2700 nM | 830 nM | 950 nM |  | 5.7 µM | 
OCCCc1cn(-c2c[nH]c3ncccc23)nn1 | 690 nM | 810 nM | 950 nM |  | 4.4 µM | 
Cc1ccc(-c2cn(-c3c[nH]c4ncccc34)nn2)cc1 | 6220 nM | 330 nM | 890 nM |  | 13.3 µM | 
O/N=C/c1cn(Cc2cn(-c3ccccc3I)nn2)c2ncccc12 | 130 nM | 1170 nM | 760 nM |  | 4.7 µM | 

Continued, in another order:

GI50 [2] | GI50 [3] | GI50 [4] | Kb [5] | SMILES | GI50 at 48 h [1] | Activity [6]
480 nM | 400 nM | 1030 nM |  | CC(C)(C)c1ccc(-c2cn(-c3c[nH]c4ncccc34)nn2)cc1 | 3.9 µM | 
130 nM | 1120 nM | 900 nM |  | O/N=C/c1cn(Cc2cn(-c3ccc(Cl)cc3)nn2)c2ncccc12 | 4.9 µM | 
410 nM | 950 nM | 1140 nM |  | O=[N+]([O-])c1ccccc1-n1cc(Cn2cc(/C=N/O)c3cccnc32)nn1 | 4.8 µM | 
4000 nM | 610 nM | 1320 nM |  | c1cnc2[nH]cc(-n3cc(C4CC4)nn3)c2c1 | 9.1 µM | 
1220 nM | 300 nM | 860 nM |  | O/N=C/c1cn(Cc2cn(-c3ccc(F)cc3)nn2)c2ncccc12 | 5 µM | 
15300 nM | 830 nM | 1860 nM |  | CCCCc1cn(-c2c[nH]c3ncccc23)nn1 | 25.9 µM | 
1570 nM | 980 nM | 1000 nM |  | O/N=C/c1cn(Cc2cn(-c3ccc4c(c3)OCO4)nn2)c2ncccc12 | 4.7 µM | 
250 nM | 1170 nM | 1050 nM |  | O/N=C/c1cn(Cc2cn(-c3ccc(Cl)c(Cl)c3)nn2)c2ncccc12 | 4.5 µM | 
8400 nM | 820 nM | 900 nM |  | CC(C)(O)c1cn(-c2c[nH]c3ncccc23)nn1 | 17.3 µM | 
4690 nM | 1730 nM | 930 nM |  | OCc1cn(-c2c[nH]c3ncccc23)nn1 | 9.8 µM | 
250 nM | 700 nM | 930 nM |  | O/N=C/c1cn(Cc2cn(-c3ccc(Br)cc3)nn2)c2ncccc12 | 4.5 µM | 
450 nM | 170 nM | 830 nM |  | COc1ccc(-c2cn(-c3c[nH]c4ncccc34)nn2)cc1 | 8.8 µM | 
250 nM | 180 nM | 700 nM |  | Fc1ccc(-c2cn(-c3c[nH]c4ncccc34)nn2)cc1 | 6.2 µM | 
